Experimental data: PMC5435566 (Nature chemical biology, 2017)

Legend:
[1] = test system: human LMPTP-A mutants (Y49, Y131, Y132); experiment: Inhibition of LMPTP-A mutants, OMFP substrate; type: biochemical; settings: 0.4 mM OMFP, versus wild-type LMPTP-A
Summary of the method: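 Wild-type and mutant human LMPTP-A were assayed with 0.4 mM OMFP in 50 mM Bis-Tris pH 6.0, 1 mM DTT, 0.01% Triton X-100 at 37°C across test-compound concentrations. OMFP hydrolysis was monitored continuously by fluorescence (ex 485/em 525 nm) and reported as % activity, from 3 independent experiments.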

Solubility = type: physicochemical
human LMPTP-A = target: T1, human LMPTP-A (Homo sapiens, UniProt P24666); experiment: Isothermal titration calorimetry; type: binding
T1 sequence (P24666 1-158): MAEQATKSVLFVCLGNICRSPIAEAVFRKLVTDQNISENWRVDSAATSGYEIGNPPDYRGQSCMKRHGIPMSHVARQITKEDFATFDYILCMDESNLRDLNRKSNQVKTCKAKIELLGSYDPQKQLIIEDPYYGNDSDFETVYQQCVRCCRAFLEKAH
Summary of the method: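 ITC was run at 23°C: 2 μl injections of 0.5 mM test compound into 50 μM human LMPTP-A, with or without 200 μM sodium orthovanadate to form the cysteine adduct. Tris runs used 10 mM Tris pH 7.5, 75 mM NaCl, 0.5 mM β-mercaptoethanol, 5% DMSO; parallel runs used phosphate buffer. Kd, ΔH and −TΔS were derived from the titrations.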

[2] = test system: insulin receptor (IR) tyrosine phosphorylation in HepG2 hepatocytes; experiment: IR phosphorylation in HepG2 cells; type: cell-based, human; settings: 10 μM compound overnight, 10 nM insulin 5 min
Summary of the method: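 HepG2 cells were grown in MEM with 10% FBS and pen/strep and confirmed mycoplasma-free. Cells were treated overnight with 10 μM test compound or DMSO in 0.1% FBS medium, then stimulated with 10 nM bovine insulin for 5 min at 37°C. Read-outs were anti-IRβ immunoprecipitation with pY1162/Y1163 Western blot (2 experiments) and pIRβ Y1150/Y1151 sandwich ELISA (5 experiments).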

| SMILES | inhibition of LMPTP-A mutated at Y49 and Y132 [1] | inhibition of LMPTP-A mutated at Y131 alone or in combination with Y49 and Y132 [1] | solubility (Solubility) | Kd (human LMPTP-A; Tris buffer, no vanadate) [µM] | Kd (human LMPTP-A; phosphate buffer) [µM] | −TΔS (human LMPTP-A; Tris buffer, no vanadate) [kJ/mol] | −TΔS (human LMPTP-A; phosphate buffer) [kJ/mol] | HepG2 IR phosphorylation after insulin stimulation [2] |
| --- | --- | --- | --- | --- | --- | --- | --- | --- |
| N#Cc1ccccc1-c1cc(NCCCN2CCCCC2)c2ccccc2n1 [Compd. 18] | substantially reduced | completely abolished | highly soluble | 8 ± 2 | 10 ± 2 | -26.8 ± 1.3 | -23.4 ± 1.3 |  |
| c1ccc(-c2cc(SCCCN3CCCCC3)c3ccccc3n2)cc1 [Compd. 28] |  |  |  |  |  |  |  | had no effect |
